Data from ChEMBL document CHEMBL2417536, “New pyridazine-fluorine derivatives: synthesis, chemistry and biological activity. Part II” (2013).
Converted amounts (≈) assume the structure as drawn.

Assays:
Escherichia coli [1] = assay: Antibacterial activity against Escherichia coli ATCC 25922 assessed as growth inhibition at 30 ug/disc after 24 hrs by disc diffusion assay; format: functional; details: ATCC 25922, 24 h, read-out: DIZ
Outline: (§1)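 Chloramphenicol control discs at 30 µg/disc on Mueller Hinton agar seeded 1/10 with 0.5 McFarland suspension. Incubated 24 h at 30 °C; inhibition zone diameter (mm) read.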

Kocuria rhizophila [2] = assay: Antibacterial activity against Sarcina luteus ATCC 9341 assessed as growth inhibition at 30 ug/disc after 24 hrs by disc diffusion assay; format: functional; details: DC2201, 24 h, read-out: DIZ; outline: as §1
Kocuria rhizophila [3] = assay: Antibacterial activity against Sarcina luteus ATCC 9341 assessed as growth inhibition after 24 hrs by broth microdilution assay; format: functional; details: DC2201, 24 h
Outline: (§2)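 Broth microdilution in Mueller Hinton broth. Inoculum adjusted to 0.5 McFarland. Compounds dissolved in 50% DMSO at 250 mg/mL (stock), then two-fold serial dilutions over 250 to 0.12 mg/mL. Further broth plus 5 µL inoculum added per well. Incubated 24 h at 37 °C, screened twice per organism. MIC is the lowest concentration with no visible growth; chloramphenicol MIC expressed in µg/mL.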

Staphylococcus aureus [4] = assay: Antibacterial activity against Staphylococcus aureus ATCC 25923 assessed as growth inhibition at 30 ug/disc after 24 hrs by disc diffusion assay; format: functional; details: ATCC 25923, 24 h, read-out: DIZ
Outline: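 Disc diffusion. A 0.5 McFarland bacterial suspension was mixed 1/10 with Mueller Hinton agar. Sterile 5 mm filter paper discs, set in sterile steel cylinders, were loaded at 30 µg/disc (the reference antibiotic dose; test compounds were 4 mg/disc in chloroform). Plates were incubated 24 h at 30 °C, and the inhibition zone diameter (mm, mean) was measured.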

Bacillus subtilis [5] = assay: Antibacterial activity against Bacillus subtilis assessed as growth inhibition after 24 hrs by broth microdilution assay; format: functional; outline: as §2
Staphylococcus aureus [6] = assay: Antibacterial activity against Staphylococcus aureus ATCC 25923 assessed as growth inhibition after 24 hrs by broth microdilution assay; format: functional; details: ATCC 25923, 24 h; outline: as §2
Pseudomonas aeruginosa [7] = assay: Antibacterial activity against Pseudomonas aeruginosa ATCC 27853 assessed as growth inhibition at 30 ug/disc after 24 hrs by disc diffusion assay; format: functional; details: ATCC 27853, 24 h, read-out: DIZ; outline: as §1
Bacillus subtilis [8] = assay: Antibacterial activity against Bacillus subtilis assessed as growth inhibition at 30 ug/disc after 24 hrs by disc diffusion assay; format: functional; details: read-out: DIZ; outline: as §1
Kocuria rhizophila [9] = assay: Antibacterial activity against Sarcina luteus ATCC 9341 assessed as growth inhibition at 4 mg/disc after 24 hrs by disc diffusion assay; format: functional, DC2201
Outline: (§3)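 Disc diffusion. Suspension at 0.5 McFarland mixed 1/10 into Mueller Hinton agar. 5 mm sterile filter-paper discs, set in stainless steel cylinders, moistened with compound in chloroform at 4 mg/disc. Plates incubated 24 h at 30 °C; inhibition zone diameter (mm, mean) measured.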

Escherichia coli [10] = assay: Antibacterial activity against Escherichia coli ATCC 25922 assessed as growth inhibition at 4 mg/disc after 24 hrs by disc diffusion assay; format: functional; outline: as §3
Staphylococcus aureus [11] = assay: Antibacterial activity against Staphylococcus aureus ATCC 25923 assessed as growth inhibition at 4 mg/disc after 24 hrs by disc diffusion assay; format: functional; outline: as §3
Bacillus subtilis [12] = assay: Antibacterial activity against Bacillus subtilis assessed as growth inhibition at 4 mg/disc after 24 hrs by disc diffusion assay; format: functional; outline: as §3
Pseudomonas aeruginosa [13] = assay: Antibacterial activity against Pseudomonas aeruginosa ATCC 27853 assessed as growth inhibition at 4 mg/disc after 24 hrs by disc diffusion assay; format: functional; outline: as §3
Candida albicans = assay: Antifungal activity against Candida albicans ATCC 10231 assessed as growth inhibition at 4 mg/disc after 48 hrs by disc diffusion assay; format: functional
Outline: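 Candida albicans suspension at 0.5 McFarland mixed 1/10 into Sabouraud agar. 5 mm filter-paper discs in steel cylinders, loaded with compound in chloroform at 4 mg/disc; nystatin control at 100 µg/disc. Incubated 48 h at 28 °C; inhibition zone diameter (mm) measured.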

| SMILES | zone of inhibition at 30 µg/disc (Escherichia coli [1]) | zone of inhibition at 30 µg/disc (Kocuria rhizophila [2]) | MIC (Kocuria rhizophila [3]) | zone of inhibition at 30 µg/disc (Staphylococcus aureus [4]) | MIC (Bacillus subtilis [5]) | MIC (Staphylococcus aureus [6]) | zone of inhibition at 30 µg/disc (Pseudomonas aeruginosa [7]) | zone of inhibition at 30 µg/disc (Bacillus subtilis [8]) | diameter of the inhibition zone (DIZ) (Kocuria rhizophila [9]) | diameter of the inhibition zone (DIZ) (Escherichia coli [10]) | diameter of the inhibition zone (DIZ) (Staphylococcus aureus [11]) | diameter of the inhibition zone (DIZ) (Bacillus subtilis [12]) | diameter of the inhibition zone (DIZ) (Pseudomonas aeruginosa [13]) | diameter of the inhibition zone (DIZ) (Candida albicans) |
| --- | --- | --- | --- | --- | --- | --- | --- | --- | --- | --- | --- | --- | --- | --- |
| O=C(N[C@H](CO)[C@H](O)c1ccc([N+](=O)[O-])cc1)C(Cl)Cl [CHLORAMPHENICOL] | 29 mm | 30 mm | 0.25 µg/mL (≈ 0.774 µM) | 25 mm | 0.25 µg/mL (≈ 0.774 µM) | 0.25 µg/mL (≈ 0.774 µM) | 19 mm | 25 mm |  |  |  |  |  |  |
| CCOC(=O)c1c(C(F)(F)F)c2cccnn2c1C(=O)c1ccc(Cl)cc1 |  |  |  |  |  |  |  |  | 44 mm | 42 mm | 29 mm | 38 mm | 18 mm | 26 mm |
| O=C(OCC(F)(F)F)[C@H]1C[C@H](C(=O)c2ccc(Cl)cc2)N2N=CC=C[C@@H]12 |  |  |  |  |  |  |  |  | 58 mm | 35 mm | 30 mm | 33 mm | 20 mm | 37 mm |
| CCOC(=O)c1c(C(F)(F)F)c2cccnn2c1C(=O)c1ccc(F)cc1 |  |  |  |  |  |  |  |  | 41 mm | 34 mm | 30 mm | 31 mm | 16 mm | 29 mm |
| CCOC(=O)c1c(C(F)(F)F)c2cccnn2c1C(=O)c1ccc(C)cc1 |  |  | 100 µg/mL (≈ 266 µM) |  | 220 µg/mL (≈ 585 µM) | 160 µg/mL (≈ 425 µM) |  |  | 60 mm | 40 mm | 49 mm | 36 mm | 19 mm | 32 mm |
| CCOC(=O)[C@H]1[C@H](C(F)(F)F)[C@@H]2C=CC=NN2[C@H]1C(=O)c1ccc(F)cc1 |  |  |  |  |  |  |  |  | 58 mm | 31 mm | 28 mm | 38 mm | 21 mm | 29 mm |
| Cc1ccc(C(=O)[C@H]2C[C@H](C(=O)OCC(F)(F)F)[C@@H]3C=CC=NN23)cc1 |  |  | 110 µg/mL (≈ 300 µM) |  | 180 µg/mL (≈ 491 µM) | 3800 µg/mL (≈ 10400 µM) |  |  | 59 mm | 28 mm | 30 mm | 39 mm | 20 mm | 30 mm |
| O=C(OCC(F)(F)F)[C@H]1C[C@H](C(=O)c2ccc(F)cc2)N2N=CC=C[C@@H]12 |  |  |  |  |  |  |  |  | 55 mm | 26 mm | 28 mm | 31 mm | 19 mm | 27 mm |
| CCOC(=O)[C@H]1[C@H](C(F)(F)F)[C@@H]2C=CC=NN2[C@H]1C(=O)c1ccc(C)cc1 |  |  | 90 µg/mL (≈ 237 µM) |  | 200 µg/mL (≈ 526 µM) | 4200 µg/mL (≈ 11000 µM) |  |  | 61 mm | 27 mm | 29 mm | 38 mm | 21 mm | 31 mm |
